# Data as given in the RNAGym collection of RNA variant scans (doi:10.1126/science.aae0568).
# Variants at the floor of the assay were thinned out.
# B1: tRNA (parent)
# chain: GUUCCGUUGGCGUAAUGGUAACGCGUCUCCCUCCUAAGGAGAAGACUGCGGGUUCGAGUCCCGUACGGAACG
# Variants of: B1
# Assay: yeast fitness relative to wild type (ratio to wild type); higher = fitter; tRNA-Arg(CCU), competitive growth, 37 C, YPD
# Procedure, shortened: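 Gene amplicons from the start population and from each of six end populations were read by 100-nucleotide paired-end sequencing. Those end populations came from pooled Saccharomyces cerevisiae strains carrying tRNA-Arg(CCU) gene variants at the native locus, competed in YPD at 37°C for 24 hours. Fitness relative to wild type was worked out from changes in genotype frequencies. Genotypes needed ≥ 100 starting reads, and estimates < 0.5 were set to 0.5.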
row,Variant,yeast fitness
1,G6C A20C A40G A42U C60G,≤ 0.5
2,G6A G18C C61G,0.563
3,G6C A14C C29U C34G C46U C66A G68C,≤ 0.5
4,G6C G23C,0.643
5,G6A U47A A57U,≤ 0.5
6,G6C C24A U28A C34U,≤ 0.5
7,G6C A15G G51A C66U A69C,≤ 0.5
8,G6A U35A G67C,≤ 0.5
9,G6A G10A G39C A70C,≤ 0.5
10,G6A G9C U32C A36G,≤ 0.5
11,G6C C24G C27G C29A C34U U53A A70G,≤ 0.5
12,G6C C22A C33G G48C,≤ 0.5
13,G6C G23C C24A C61U,≤ 0.5
14,G6C A45G,0.823
15,G6A U7G U26C G52A C55U,≤ 0.5
16,G6C C62G,0.688
17,G6C C62U,0.879
18,G6A G12A G23C C49G U53G A57G,≤ 0.5
19,G6C A20C U35C A40G A42U G58A G63A G67A,≤ 0.5
20,G6C C11U C31G A36G,0.66
21,G6A G50A G58A,0.698
22,G6C C24U G52A,≤ 0.5
23,G6A U19A,0.973
24,G6A U19C,0.99

row,Variant,yeast fitness
1,G6C G38C C46A,0.54
2,G6C A14G U35G,0.605
3,G6C C24U,0.751
4,G6A G12C G18C G41A A43G G48A,≤ 0.5
5,G6A U8A C22G U47A A70C,≤ 0.5
6,G6C C33U G38C G52C C62U,≤ 0.5
7,G6A U8C G18C A21C C33A,≤ 0.5
8,G6C G63C A69G,≤ 0.5
9,G6C C24U G67C,0.537
10,G6C A57G A65G C66U,0.537
11,G6C C34G A65G,≤ 0.5
12,G6A G12A C27G G68C A70U,0.549
13,G6C C22A C31G C49G G68C,≤ 0.5
14,G6A U13A U26C C30G A65C,≤ 0.5
15,G6A G23A C27U C60G G67A,≤ 0.5
16,G6C A14G A20C G68C,≤ 0.5
17,G6A U13G C27U C61G,0.667
18,G6C C29G C66G,≤ 0.5
19,G6A U13G C27U C30A G44C C46U,≤ 0.5
20,G6C G38C C60A,≤ 0.5
21,G6C G38C C46A G67U,≤ 0.5
22,G6C G17A A36U,≤ 0.5
23,G6C A15U A43U A65U,≤ 0.5
24,G6C G10A,0.666

row,Variant,yeast fitness
1,G6C C31U C34G,≤ 0.5
2,G6C G9C U32A G38C U47A,≤ 0.5
3,G6C C34U G44A C55G C66G,0.649
4,G6A G51A,0.83
5,G6A G51C,0.595
6,G6C C33G G38C,≤ 0.5
7,G6A U8G A45U G48C,≤ 0.5
8,G6C C34U,0.648
9,G6C C34A,0.611
10,G6C C33G A36C C49A C60G A65G A70U,≤ 0.5
11,G6A U19C U28G U32A G38C,≤ 0.5
12,G6C C22A C31G A65C,≤ 0.5
13,G6C A40G A42G A57C C66U,≤ 0.5
14,G6A G12A C27U C30G C55U A57C,≤ 0.5
15,G6C C29G C61U,≤ 0.5
16,G6A U16A C33G A36U,≤ 0.5
17,G6C A20G,0.773
18,G6C A20C,0.773
19,G6C A37C G67C,≤ 0.5
20,G6C A36C A65C G67A,≤ 0.5
21,G6C C49U U53C C61G,≤ 0.5
22,G6A G23A C24G G44A,≤ 0.5
23,G6C G39C C55G,≤ 0.5
24,G6C A20G C22U,≤ 0.5

row,Variant,yeast fitness
1,G6A U19C G41C,0.67
2,G6C A15G,0.808
3,G6C A15U,0.738
4,G6C C46U,0.966
5,G6C U7A C46U,0.577
6,G6A U8C G10A U19C G41A U47C,≤ 0.5
7,G6A U7A,0.749
8,G6C A42U C49U,0.595
9,G6A G23C G68A,≤ 0.5
10,G6A G9U,0.774
11,G6A U16G A21G A40G A42U G67C,≤ 0.5
12,G6A U28C C61U,0.628
13,G6C C24A A69U,≤ 0.5
14,G6C C24U G38C A40G U47C,≤ 0.5
15,G6A G18C A21C C33A G56A,≤ 0.5
16,G6C A43C G50A A70U,0.519
17,G6C C27U A45G U64A,0.67
18,G6A U26C G44C,≤ 0.5
19,G6A U26C C29A,≤ 0.5
20,G6A U28A G51A A57U,≤ 0.5
21,G6A G17A C24G C27G G67A,≤ 0.5
22,G6A G41C C55G,0.529
23,G6A U13A,0.848
24,G6A U13C,0.937

row,Variant,yeast fitness
1,G6C C31U G39A C46G,≤ 0.5
2,G6A G23C A37U A57G A65C,≤ 0.5
3,G6C U7C C31G,≤ 0.5
4,G6A G38C,0.808
5,G6A G38A,0.812
6,G6C A21U C61G A69C,≤ 0.5
7,G6C A45C G67C,0.536
8,G6C C33U,0.644
9,G6C U7A A21C A37C U47C A69C,≤ 0.5
10,G6A G52A G63A,≤ 0.5
11,G6A G17A C27U C31G C66G,≤ 0.5
12,G6C G23C C31G,≤ 0.5
13,G6A G10C A20G C22U G38C C61G,≤ 0.5
14,G6A U16G A21G A40G A42U,0.535
15,G6A G44A C46A G52A A65U,≤ 0.5
16,G6A G17A C27U C33A A37C,≤ 0.5
17,G6A G18C C30G C34A A37C C61U A65U,≤ 0.5
18,G6C U7A C34U C61U,0.658
19,G6A G12C A36C,≤ 0.5
20,G6C C60A,0.583
21,G6A U35G A42G G56C,≤ 0.5
22,G6A G10C C30A A69U,0.786
23,G6C U7C C34G C55U,≤ 0.5
24,G6A G10A A43G U47G,0.761

row,Variant,yeast fitness
1,G6A G17C G18C A45G G58A,≤ 0.5
2,G6C G10A C27A C61U A65U,≤ 0.5
3,G6A U13A U19C A40U G67A,≤ 0.5
4,G6C A14G A20C U47C U64A G67A,≤ 0.5
5,G6C C34U C66U A70U,0.639
6,G6C G50A A70U,0.633
7,G6A G48C G63C,0.667
8,G6A U35G A43C G51A,≤ 0.5
9,G6C G41A C62U,≤ 0.5
10,G6C A14C C31G A42U A43G,≤ 0.5
11,G6C G12A C49U G58C,0.776
12,G6C C33U G52C C55A,≤ 0.5
13,G6C G12C C29A,≤ 0.5
14,G6C C33U C62U,≤ 0.5
15,G6C A21G U32C G48A,0.716
16,G6C G10C C22G C30U C34U A36U,0.517
17,G6A G10C,0.725
18,G6C A21U,0.673
19,G6A G44C G50C A57G,≤ 0.5
20,G6A G12C C27A A37G C49U,≤ 0.5
21,G6C A21G C55A C61A,≤ 0.5
22,G6A G18C C30G C34A A37C A65U,0.584
23,G6C G12A G58C,0.964
24,G6C C55G A70C,≤ 0.5

row,Variant,yeast fitness
1,G6C A69C,0.852
2,G6C A69U,0.976
3,G6A G63C,0.727
4,G6C G44C A65G A70C,≤ 0.5
5,G6A U54A,0.674
6,G6A U54C,0.948
7,G6C U7C A21U G44A,≤ 0.5
8,G6A U8C,0.792
9,G6C A45C G56A,0.568
10,G6C G9A A21U U28G C34U A45C,≤ 0.5
11,G6A G39A U53A,≤ 0.5
12,G6A U26A C33A G51C C62U,0.591
13,G6C C29A,0.667
14,G6C A40G C66U,≤ 0.5
15,G6C G18C A21G A40U U47A C49U C61U A70G,≤ 0.5
16,G6C A21U A36C A57G,≤ 0.5
17,G6C A36G G51A,≤ 0.5
18,G6A G12A C22U A42C,≤ 0.5
19,G6A G25C C34U C46A,≤ 0.5
20,G6C C24U C27G,≤ 0.5
21,G6A G44C A69U,0.586
22,G6A U16A A36C,≤ 0.5
23,G6C G23A C27U A45G U64A,≤ 0.5
